Laboratory results taken from ChEMBL document CHEMBL1123528, “Syntheses and in vitro evaluation of 4-(2-aminoethyl)-2(3H)-indolones and related compounds as peripheral prejunctional dopamine receptor agonists” (J Med Chem, 1986).

Species on record: Oryctolagus cuniculus
Assay: Ability to stimulate peripheral prejunctional dopaminergic receptors by 50% inhibition of vasoconstrictor response to field stimulation in isolated perfused rabbit ear artery
Type: functional
In short: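 Isolated rabbit ear artery, perfused, constricted by electrical field (nerve) stimulation. The test drug was given in increasing concentrations, each left in contact with the tissue for 4 min, and the concentration was raised right after the response to nerve stimulation. For dopaminergic blockade, (S)-sulpiride superfusion began after the initial concentration-effect curve was obtained.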

EC50 [nM]	SMILES
3000	CCCN(CCC)CCc1ccc2c(c1)CC(=O)N2
> 3000	CCCN(CCC)CCc1ccc(OC)c2c1CC(=O)N2
> 3000	CCCN(CCC)CCc1ccc2c(c1)NC(=O)C2
> 3000	NCCc1ccc2c(c1)CC(=O)N2
28	CCCN(CCc1ccc(O)cc1)CCc1cccc2c1CC(=O)N2
218	CCCN(CCC)CCc1ccc(O)c2c1C(C)(O)C(=O)N2 (configuration not stated)
> 3000	CCCN(CCC)CCc1ccc(O)c2c1C(C)(C)C(=O)N2
53	O=C1Cc2c(CCNCCc3ccc(O)cc3)ccc(O)c2N1
18	CCCN(CCC)CCc1ccc(O)c2c1C(C)C(=O)N2 (configuration not stated)
> 3000	CCCN(CCC)CCc1ccc(O)c2c1CC(=O)N2C

SMILES	EC50 [nM]
CCCN(CCC)CCc1ccc(O)c(NC=O)c1	750
CCCN(CCC)CCc1cccc(O)c1	700
CCCN(CCC)CCc1cccc2c1CC(=O)N2 [ROPINIROLE]	100
CCCN(CCC)CCc1ccc(O)cc1	80
CCCN(CCC)CCc1ccc(O)c(NC(C)=O)c1	> 10000
NCCc1ccc(O)c2c1CC(=O)N2	116
NCCc1ccc(O)c(O)c1 [DOPAMINE]	73
